Measured values reported in ChEMBL document CHEMBL3232879, “4,5,6,7-Tetrahydro-isoxazolo-[4,5-c]-pyridines as a new class of cytotoxic Hsp90 inhibitors” (Eur J Med Chem, 2014).
Active and inactive are the calls of the source. The calls are words filed in the database; no cut-off is given here.

Key:
NCI-H460 = experiment: Cytotoxicity against human NCI-H460 cells assessed as growth inhibition after 72 hrs by sulforhodamine B assay; type: functional, cell-based; conditions: NCI-H460, 72 h
Method in brief: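 Log-phase NCI-H460 cells seeded, drug added 24 h later, exposed 72 h. Survival read by sulforhodamine B staining. IC50 fitted by curve analysis as the concentration halving cell number relative to untreated controls.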

[1] = target: Heat shock protein HSP 90-alpha (Homo sapiens, UniProt P07900); experiment: Displacement of GM-FTC from Hsp90-alpha (unknown origin) after 4 hrs by fluorescence polarization assay
K562 [2] = experiment: Induction of apoptosis in human K562 cells assessed as hypoploid nuclei accumulated in sub-G0-G1 phase after 72 hrs by propidium iodide staining-based fluorescence microscopic analysis; conditions: K562, 72 h
K562 [3] = experiment: Cell cycle arrest in human K562 cells assessed as accumulation at G1 phase at 1 uM after 24 hrs by propidium iodide staining-based flow cytometric analysis; type: functional
Method in brief: (§1)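 K562 cells exposed for 24 h, then washed once in ice-cold PBS. Resuspended at 1×10^6 cells/mL in a hypotonic solution of propidium iodide in 0.1% sodium citrate with 0.03% (v/v) Nonidet P-40 for 30 min. Filtered through nylon cloth, then single-parameter DNA fluorescence histograms read by flow cytometry. Cell-cycle phase distribution obtained by modelling, with untreated cells as control.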

K562 [4] = experiment: Cytotoxicity against human K562 cells assessed as growth inhibition after 72 hrs by trypan blue exclusion assay; type: functional, cell-based; conditions: for IC50: K562, 72 h
Method in brief: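 K562 cells, 2×10^5 per well in 1 mL complete medium, exposed to a range of drug concentrations. Cells stained with trypan blue and counted on a hemocytometer; dye-uptaking cells scored nonviable. Viable count expressed as percent of control proliferation; IC50 is the concentration giving 50% growth inhibition. Methods give 48 h incubation, table footnote 72 h exposure.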

K562 [5] = experiment: Cell cycle arrest in human K562 cells assessed as reduction of S phase fraction at 1 uM after 24 hrs by propidium iodide staining-based flow cytometric analysis; type: functional; method in brief: as §1
K562 [6] = experiment: Cell cycle arrest in human K562 cells assessed as reduction of S phase fraction at 75 uM after 24 hrs by propidium iodide staining-based flow cytometric analysis; type: functional; method in brief: as §1
K562 [7] = experiment: Cell cycle arrest in human K562 cells assessed as accumulation at G1 phase at 75 uM after 24 hrs by propidium iodide staining-based flow cytometric analysis; type: functional; method in brief: as §1
K562 [8] = experiment: Cell cycle arrest in human K562 cells assessed as accumulation at G1 phase at 10 uM after 24 hrs by propidium iodide staining-based flow cytometric analysis; type: functional; method in brief: as §1
K562 [9] = experiment: Cell cycle arrest in human K562 cells assessed as reduction of S phase fraction at 10 uM after 24 hrs by propidium iodide staining-based flow cytometric analysis; type: functional; method in brief: as §1

Row | SMILES | IC50 (NCI-H460) [µM] | IC50 [1] [µM] | other results
1 | CCOC(=O)c1noc2c1CN(C(=O)c1cc(C(C)C)c(O)cc1O)CC2 | 0.87 | 0.1 | –
2 | CCNC(=O)c1noc2c1CN(C(=O)c1ccc(O)cc1O)CC2 | > 20 | 1.2 | –
3 | CCOC(=O)c1noc2c1CN(C(=O)c1cc(Cl)c(O)cc1O)CC2 | > 20 | 0.16 | –
4 | CC(C)c1cc(C(=O)N2CCc3onc(C(=O)NCCCl)c3C2)c(O)cc1O | 0.2 | 0.034 | –
5 | C=CCNC1=C2C[C@@H](C)C[C@H](OC)[C@H](O)[C@@H](C)/C=C(\C)[C@H](OC(N)=O)[C@@H](OC)/C=C\C=C(/C)C(=O)NC(=CC1=O)C2=O [TANESPIMYCIN] | – | – | AC50 (K562 [2]): 3.1 µM; Activity (K562 [3]): Active; IC50 (K562 [4]): 0.15 µM; Activity (K562 [5]): Active
6 | CC(C)c1cc(C(=O)N2CCc3onc(C(=O)NC4CCCC4)c3C2)c(O)cc1O | 0.9 | 0.068 | –
7 | CCOC(=O)c1noc2c1CN(C(=O)c1ccc(O)cc1O)CC2 | > 20 | 3.9 | –
8 | CCNC(=O)c1noc2c1CN(C(=O)c1cc(C(C)C)c(OC(C)=O)cc1OC(C)=O)CC2 | 0.23 | – | –
9 | CC(C)c1cc(C(=O)N2CCc3onc(C(=O)NCCN4CCOCC4)c3C2)c(O)cc1O | 0.19 | 0.054 | –
10 | CCNC(=O)c1noc2c1CN(C(=O)Nc1cc(C(C)C)c(O)cc1O)CC2 | > 1 | > 100 | –
11 | CCNC(=O)c1noc2c1CN(Cc1cc(Cl)c(O)cc1O)CC2 | > 20 | 1.4 | –
12 | CCNC(=O)c1noc2c1CN(C(=O)c1cc(Cl)c(O)cc1O)CC2 | 9.7 | 0.11 | AC50 (K562 [2]): > 100 µM; Activity (K562 [6]): Active; Activity (K562 [7]): Active; growth inhibition (GI) (K562 [4]): Dose-dependent effect; IC50 (K562 [4]): 32.6 µM
13 | CCNC(=O)c1noc2c1CN(C(=O)c1cc(C(C)C)c(O)cc1O)CC2 | 0.45 | 0.029 | AC50 (K562 [2]): 5.4 µM; Activity (K562 [8]): Active; Activity (K562 [9]): Active; growth inhibition (GI) (K562 [4]): Dose-dependent effect; IC50 (K562 [4]): 0.72 µM
14 | CCNC(=O)c1noc2c1CN(C(=O)Nc1cc(Cl)c(O)cc1O)CC2 | > 1 | > 100 | –
15 | COC(=O)c1noc2c1CN(C(C)=O)CC2 | > 1 | > 100 | –
